# From PubChem BioAssay
# KCNK9 inh: KCNK9 potassium channel inhibitors, primary screen, HEK293 cells, thallium flux. Potassium channel subfamily K member 9 (Homo sapiens), Q9NPC2. FluxOR thallium flux fluorescence; hits give low values. B-score at 10 µM. hit rate 1.2% among 310,000. AID 488922, 2010;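 active = ratio B-score over 3 SD below the library mean, with starting fluorescence within 5 SD of its mean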;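 also: negative B-score means less thallium flux so channel inhibition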
# hERG rescue: hERG rescue from dofetilide block, primary screen, cell-based, CHO-hERG, FluxOR thallium flux, dofetilide IC70. Voltage-gated inwardly rectifying potassium channel KCNH2 (Homo sapiens), Q12809. dofetilide IC70 present. activation (rescue from dofetilide block), less the hit threshold, % at 10 µM. hit rate 0.51% among 310,000. AID 1511, 2009;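 active = activation above the mean of controls blocked by dofetilide plus 5 SD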;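 also: thallium influx through hERG after potassium depolarization seen as dye fluorescence rise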
# KCNK3 inh: human KCNK3 channel inhibitors, primary screen, CHO cells, FluxOR thallium flux, B-score | B-score at 10 µM | Potassium channel subfamily K member 3 (Homo sapiens), O14649 | hit rate 0.84% among 340,000 | FluxOR fluorescence; hits give low values | AID 602410, 2012;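 active = B-score under library mean minus 4 SD, starting fluorescence ratio at most library mean plus 5 SD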;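 also: more negative B-score means stronger inhibition of thallium flux through KCNK3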
# KCNQ1 pot: potentiators or activators of KCNQ1 channel, primary screen, cell-based, thallium flux, high-throughput. Potassium voltage-gated channel subfamily KQT member 1 (Homo sapiens), P51787. CHO-K1 KCNQ1, thallium flux FluxOR fluorescence; hits give high values. B-score at 10 µM. hit rate 0.35% among 310,000. AID 2648, 2010;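 active = fluorescence ratio B-score, a plate-corrected score, at least three library SD, with initial intensity B-score within 5 SD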
#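 Assay system: CHO-K1 cells stably expressing KCNQ1; Medium: assay buffer with matched DMSO; Also added: K+/Tl+ depolarizing stimulus; Dosing: single dose; Timing: dye 90 min, compound 20 min, room temperature; Measured by: kinetic FluxOR thallium fluorescence, 10-s 1-Hz baseline, 110-s post-stimulus read; Read-out: peak-minus-minimum fluorescence over initial fluorescence, negative-control normalized, B-scored.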
# Kir21 block: inhibitors of mouse Kir2.1 inward-rectifier potassium channel. HEK293-Kir2.1, FluxOR thallium flux fluorescence; hits give low values. B-score at 10 µM. AID 1672, 2009. Inward rectifier potassium channel 2 (Mus musculus), P35561. hit rate 0.85% among 310,000;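 active = fluorescence ratio B-score at or below minus 3 SD of library scores, with starting-brightness B-score within 2 SD, cut at about -4.2 in these data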;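 also: channel flux triggered by added potassium and thallium sulfate stimulus; B-score of peak minus minimum fluorescence over baseline after thallium stimulus; more negative B-score means stronger Kir2.1 block with less thallium influx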
# Target sequence (P35561 whole entry, looked up): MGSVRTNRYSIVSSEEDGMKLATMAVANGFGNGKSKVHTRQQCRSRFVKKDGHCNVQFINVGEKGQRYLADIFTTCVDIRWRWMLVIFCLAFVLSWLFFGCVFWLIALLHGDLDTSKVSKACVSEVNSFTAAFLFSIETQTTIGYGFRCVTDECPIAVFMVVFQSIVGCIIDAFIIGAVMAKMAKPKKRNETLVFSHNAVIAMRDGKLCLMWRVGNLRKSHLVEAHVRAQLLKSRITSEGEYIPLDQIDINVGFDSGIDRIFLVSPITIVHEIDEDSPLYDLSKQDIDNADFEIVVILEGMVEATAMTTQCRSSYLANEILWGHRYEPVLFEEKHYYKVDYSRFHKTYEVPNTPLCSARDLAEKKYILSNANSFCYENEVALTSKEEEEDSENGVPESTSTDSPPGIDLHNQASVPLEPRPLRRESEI
# KCNQ1 block: inhibitors of human KCNQ1 channel, primary screen, cell-based, thallium flux, high-throughput | Potassium voltage-gated channel subfamily KQT member 1 (Homo sapiens), P51787 | CHO-K1 KCNQ1, FluxOR thallium flux fluorescence; hits give high values | B-score at 10 µM | hit rate 1.3% among 310,000 | AID 2642, 2010;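 active = compounds whose thallium flux B-score, printed positive for inhibition, exceeds three library SD while starting fluorescence stays within three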;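 also: channel opened by potassium depolarization with thallium stimulus after 20 min compound exposure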
# KCNK9 block conf: KCNK9 potassium channel inhibitors, confirmation, HEK293 cells, thallium flux, duplicate | shares compounds with KCNK9 inh | FluxOR thallium flux fluorescence | inhibition, % at 10 µM | hit rate 43% among 4,900;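 active = thallium signal inhibited by more than 5 SD of the compound-free buffer control wells, on both duplicate plates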;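 also: 0% = assay buffer control wells without compound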
# Kir21 sel: mouse Kir2.1 channel inhibition, confirmation, selectivity assay for KCNK9 modulator project, cell-based, HEK293, thallium flux | shares compounds with KCNK9 inh | inhibition, % at 10 µM | Kir2.1 cells, FluxOR thallium flux fluorescence | hit rate 4% among 4,900 | AID 492993, 2010;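 active = thallium signal drop more than 5 SD beyond the mean of the no-compound control wells, seen in both duplicate plates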;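 also: signal is fluorescence rise after thallium addition divided by baseline fluorescence; plate controls were assay buffer only for no effect and full block by chlorpromazine control for full effect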
# HEK293 Tl ctr: thallium flux in non-induced HEK293 cells, confirmation, counter-screen for KCNK9 inhibitor project, cell-based, second counter screen, non-induced KCNK9-HEK293; AID 492997, 2010; hit rate 40% among 4,900; FluxOR thallium flux; shares compounds with KCNK9 inh; inhibition, % at 10 µM;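 active = thallium signal drop beyond 5 SD of the untreated control mean, on both duplicate plates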;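 also: plate controls were buffer only IC0 wells for no effect and SID17386958 at its maximal inhibitory level for full effect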
# KCNK3 confirm: retest of human KCNK3 channel inhibitors, confirmation, CHO cells, FluxOR thallium flux, triplicate. shares compounds with KCNK3 inh. FluxOR fluorescence; 0% buffer, 100% carvedilol maximal block. ratio percent of control, % at 10 µM. hit rate 99% among 2,400. AID 651638, 2012;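 active = ratio percent of control, averaged over triplicates, above buffer control mean plus 5 SD, cut at about 64% in these data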;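 also: ratio is the fluorescence rise from min to max over baseline after thallium stimulus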
# KCNK3 uninduced: thallium flux inhibition in non-induced cells, primary screen, counter-screen for KCNK3 inhibitor project, cell-based, non-induced KCNK3 line, FluxOR thallium, triplicate | shares compounds with KCNK3 inh | hit rate 40% among 2,400 | non-induced KCNK3 parental cells; hits give low values | AID 651747, 2012 | thallium flux ratio (lower = more inhibition) at 10 µM;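 active = thallium flux ratio, averaged over three wells, more than 5 SD below the buffer control mean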;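 also: host cells are CHO cells without KCNK3 induction; ratio is peak minus trough fluorescence over baseline then normalized to buffer controls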
# Starred values were filed as active, the others as inactive; i = inactive; x = no result shown; ! = repeats disagree. A selection: hits, their analogues and other compounds. The true share with any hit is near 3.7%.
SMILES,KCNK9 inh,hERG rescue,KCNK3 inh,KCNQ1 pot,Kir21 block,KCNQ1 block,KCNK9 block conf,Kir21 sel,HEK293 Tl ctr,KCNK3 confirm,KCNK3 uninduced
COc1ccc2cc(C#N)c(N3CCN(C(=O)c4ccccc4C)CC3)nc2c1,i,-12,i,i,-1.2,i,i,i,i,x,x
O=C(/C=C/c1ccccc1)NC1CCCc2ccccc21 (stereo not given),i,-8,x,i,-1.3,i,x,x,x,x,x
O=C(/C(N=Nc1cccc(C(F)(F)F)c1)=C(/O)c1cccs1)C(F)(F)F,-8.8*,-15,i,i,-1.7,10*,i,i,i,67*,i
Cc1c(N/C(=N/S(=O)(=O)c2ccccc2)c2ccc(Cl)cc2)c(=O)n(-c2ccccc2)n1C,i,-9,i,i,-1.1,i,x,x,x,x,x
O=C1Cc2cc(S(=O)(=O)N3CCN(c4cccc(Cl)c4)CC3)ccc2N1,i,-10,i,i,2,i,x,x,x,x,x
C[C@@H](NS(=O)(=O)c1cc(Cl)ccc1F)[C@H](O)c1ccccc1,x,x,i,x,x,x,x,x,x,x,x
CCOC(=O)c1cc(CC)sc1NC(=O)COC(=O)c1ccccn1,i,-11,i,i,-2,i,x,x,x,x,x
COc1ccc2oc(C(=O)N3CCN(c4ncccn4)CC3)c(C)c2c1,i,-12,i,i,0.24,i,x,x,x,x,x
COc1nc(N2CCCCCC2)nc(N2CCCCCC2)n1,-11*,-12,i,i,-0.94,i,i,i,54%*,99*,i
CN(C)c1ccc(C(CNC(=O)c2ccccc2)c2c[nH]c3ccccc23)cc1 (stereo not given),-13*,-14,-9.2*,i,0.03,i,54%*,i,27%*,101*,0.14*
CCC(=O)c1ccccc1OCCCN1CCC(Cc2ccccc2)CC1,i,-17,-10*,i,-5.4*,i,i,i,i,88*,0.13*
CN1Cc2cccc3c2C(Cc2ccccc2S3)C1 (stereo not given),i,-12,i,i,-1.6,i,x,x,x,x,x
COc1ccc(/C(C#N)=C/c2c(-c3ccc(Cl)cc3)nc3c(C)cccn23)cc1,-11*,-11,-10*,i,0.04,i,42%*,i,29%*,101*,0.15*
CCN(CC)S(=O)(=O)c1cccc(C(=O)N/N=C/c2ccc(N3CCOCC3)cc2)c1,i,-12,i,i,0.15,i,x,x,x,x,x
CC(C)=CCOc1ccc2ccc(=O)oc2c1,-12*,-6,-9.2*,i,0.47,i,37%*,i,34%*,119*,i
c1coc(CN(Cc2ccco2)c2ncnc3c2oc2ccccc23)c1,-18*,-9,-12*,i,0.05,i,70%*,i,i,139*,0.14*
O=c1/c(=C\c2ccc(O)cc2)sc2n1C(c1ccccc1)C(c1ccccc1)=NN=2 (stereo not given),-13*,-20,i,i,-0.44,i,56%*,i,52%*,132*,0.15*
CCOc1ccccc1C(=O)Nc1cccc(-c2nnc(-c3ccccc3)o2)c1,-16*,-14,-9.5*,i,0.81,i,45%*,i,28%*,107*,i
O=C(Cc1ccc([N+](=O)[O-])cc1)Nc1cc(C(F)(F)F)cc(C(F)(F)F)c1,i,-8,i,i,-0.61,i,x,x,x,x,x
Cc1ccc(C)c(N2CCN(S(=O)(=O)c3ccc4c(c3)CC(C)N4C(=O)C3CC3)CC2)c1 (stereo not given),i,-13,-9.3*,i,-0.01,i,i,i,i,75*,i
COc1ccccc1NC(=O)c1ccc(NC(=O)CN(C)Cc2ccccc2F)cc1,-9.1*,-21,-11*,i,1,i,36%*,i,i,97*,i
CCOC(=O)COc1c(OC)cc(Cl)cc1C1Nc2ccccc2C(=O)N1c1cccc(C)c1 (stereo not given),-9.1*,-12,-9.7*,i,2.1,i,48%*,i,38%*,111*,i
O=C(NN=C1CCCC1)c1[nH]c2ccc(Br)cc2c1-c1ccccc1,-8.7*,-16,i,i,0.44,7*,i,i,i,91*,i
O=Cc1c(OCc2ccccc2)ccc2ccccc12,-17*,-9,-11*,i,0,i,64%*,i,50%*,113*,0.15*
COc1ccccc1COCC(O)CN1CCCCC1CO (stereo not given),i,-1,i,i,0.31,i,x,x,x,x,x
COc1cc(N=c2ssnc2Cl)cc(OC)c1,i,-17,i,i,-3.4,i,i,i,i,x,x
CCN(Cc1nc2ccccc2c(=O)[nH]1)C(=O)COc1ccccc1Cc1ccccc1,x,x,i,x,x,x,x,x,x,x,x
COc1ccccc1N(C)S(=O)(=O)c1ccc(C(=O)OCC(=O)N(C(C)C)C(C)C)cc1,i,-5,i,i,0.45,i,x,x,x,x,x
